Bioassay records (PubChem BioAssay)
The list is not random: actives were taken first. Their share in the collection is about 1.3%.
S100A4 inh HTS: inhibitors of S100A4-myosin IIA peptide binding, primary screen, biochemical, fluorescence polarization, TAMRA-MyoIIA peptide. 0.14% of 360,000 active. AID 652163, 2013. Protein S100-A4 (Homo sapiens), P26447. inhibition, % at 10.7 µM;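 active = mean inhibition of at least 70% across replicates, with every replicate also reaching that level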
Target sequence (P26447 whole entry, looked up): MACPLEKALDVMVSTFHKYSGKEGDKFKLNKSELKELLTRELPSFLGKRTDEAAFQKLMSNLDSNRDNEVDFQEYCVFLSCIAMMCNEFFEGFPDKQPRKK
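incubation = readout 5 min after mixing, signal stable up to 60 min | system = S100A4 monomer protein | buffer or medium = HEPES pH 7.2 with CaCl2, KCl, NaCl, DTT, Triton | benchmarks = neutral control DMSO, positive control TFP | also added = fluorescent myosin IIA peptide, 5 nM | compound dosing = one concentration per compound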
GSIS activator: GLuc luminescence reporter in INS-1E cells, primary screen for activators of glucose-dependent secretion of insulin; INS-1E GLuc reporter insulin secretion, 2-3 h; activation, % at 16.6 µM; 0.61% of 370,000 active; AID 743287, 2014;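 active = lowest replicate activation of at least 40%, so every replicate reaches that level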;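 note: 0% = median of neutral control wells and 100% = median of IBMX positive control wells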
AF4-AF9 inh: inhibitors of AF4 peptide binding to AF9, primary screen, biochemical, AlphaScreen, biotin-AF4 peptide, FLAG-AF9, single point; Protein AF-9 (Homo sapiens), P42568; inhibition, % at 10 µM; 0.47% of 350,000 active;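 active = every replicate reaching a set inhibition limit, whatever the replicate mean, cut at about 25% in these data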;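 note: 0% = plate neutral control median and 100% = total signal loss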
RAD54 branch: inhibitors of human RAD54 branch migration, primary screen, biochemical, fluorescence, single point | DNA repair and recombination protein RAD54-like (Homo sapiens), Q92698 | RAD54 Holliday junction branch migration, FAM/BHQ fluorescence | inhibition, % at 10.4 µM | 0.14% of 360,000 active;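 active = mean normalized replicate activity at least 40 and at least half of replicates scoring 40 or more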;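 note: 0% = median of neutral control wells and 100% = median of positive control wells; inhibitors cause a drop in the FAM fluorescence signal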
RAD52 anneal inh: RAD52 DNA annealing inhibitors, primary screen, biochemical, FRET, single point, set 2; DNA repair protein RAD52 homolog (Homo sapiens), P43351; recombinant RAD52 DNA annealing, FRET fluorescence; inhibition, % at 18.7 µM; 0.46% of 360,000 active;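 active = every replicate showing at least 50% inhibition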
Target sequence (P43351 whole entry, looked up): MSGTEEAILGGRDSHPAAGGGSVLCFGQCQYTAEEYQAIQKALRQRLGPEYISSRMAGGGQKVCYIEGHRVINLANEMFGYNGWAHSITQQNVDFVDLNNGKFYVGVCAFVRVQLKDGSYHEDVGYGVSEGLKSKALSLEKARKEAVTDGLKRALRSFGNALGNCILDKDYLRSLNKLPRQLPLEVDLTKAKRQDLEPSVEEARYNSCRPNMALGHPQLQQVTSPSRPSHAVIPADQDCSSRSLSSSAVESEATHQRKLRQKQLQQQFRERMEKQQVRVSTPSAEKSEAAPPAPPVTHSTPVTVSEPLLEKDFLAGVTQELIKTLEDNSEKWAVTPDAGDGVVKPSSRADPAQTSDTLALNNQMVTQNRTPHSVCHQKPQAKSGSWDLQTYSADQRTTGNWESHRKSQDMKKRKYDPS
An asterisk follows results filed as active; / = no result shown; ! = a repeat was not active.

SMILES	S100A4 inh HTS	GSIS activator	AF4-AF9 inh	RAD54 branch	RAD52 anneal inh
COCC(=O)Nc1ccc2c(c1)[C@H]1C[C@H](CC(=O)NC3CCCCC3)O[C@@H](CO)[C@H]1O2	2	14	1	-12	-19
O=C(c1ccc(F)cc1)N1CCCCN2[C@@H](CO)[C@H](c3ccc(-c4ccc(F)cc4)cc3)[C@@H]2C1	8	/	3	4	38
C(=N\Nc1nc2ccccc2[nH]1)/C1CCCCC1	0	-12	26*	/	-4
Cc1noc(C)c1S(=O)(=O)N(C)C[C@@H]1Oc2ccc(NS(=O)(=O)c3cccs3)cc2CC(=O)N([C@H](C)CO)C[C@@H]1C	-1	0	6	3	/
O=C(C[C@@H]1CC[C@H]2[C@@H](COC[C@H](O)CN2S(=O)(=O)c2ccccc2)O1)NCC1CCCCC1	22	2	39*	-5	53*
CO[C@H]1CN(C)C(=O)c2ccc(NC(=O)Nc3cc(Cl)cc(Cl)c3)cc2OC[C@@H](C)NC[C@H]1C	8	12	/	15	64*
CCC(=O)N1[C@H](CO)[C@H](c2ccc(C3=CCCCC3)cc2)[C@@H]1CN(C)C(C)=O	-16	-3	-2	/	-5
O=[N+]([O-])c1cccc(Oc2ncccc2[N+](=O)[O-])c1	7	78*	3	10	-7
Cc1ccc(S(=O)(=O)N(C)C[C@@H]2Oc3ccc(NC(=O)Nc4c(C)noc4C)cc3CC(=O)N([C@H](C)CO)C[C@@H]2C)cc1	17	8	-1	36	-1
O=C(c1cccnc1)N1CC(=O)N2[C@H](C1)[C@H](c1ccc(-c3ccc(F)cc3)cc1)[C@@H]2CO	8	6	31*	/	-4
C[C@@H](NC(=O)C[C@H]1CC[C@@H](NC(=O)Nc2ccc3c(c2)OCO3)[C@H](CO)O1)c1ccccc1	5	-7	-1	4	-10
CC(=NNc1cc(C)c2ccccc2n1)c1ccccn1	6	9	29*	/	-94
CCCNC(=O)N1CC2(CN(C(=O)c3cnccn3)C2)c2c([nH]c3cc(OC)ccc23)[C@H]1CO	8	1	-2	/	1
O=[N+]([O-])c1ccc2nc[nH]c2c1	-3	/	-1	4	-8
Cc1cc(C(=O)Nc2cccc3c2O[C@H](CN(C)C(=O)Nc2cccc4ccccc24)[C@H](C)CN([C@H](C)CO)C3=O)n(C)n1	5	10	0	-3	-6
CCN(CC)c1ccc(NC(=O)Nc2ccc(C(C)=O)cc2)cc1	/	/	/	14	/
Cc1ccc(S(=O)(=O)Nc2c3ccccc3nc(=O)n2-c2ccccc2)cc1	/	59*	/	0	/
Cc1ccc(-n2c(-c3ccc(Br)cc3)c[n+]3c2CCc2ccc4cccnc4c2-3)cc1	/	-11	/	88*	/
CCOC(=O)N1CCN(Cc2ccccc2Cl)CC1	/	/	/	-2	/
CN(C)CC#Cc1ccc([C@H]2[C@@H](CO)N3CCCCN(C(=O)Nc4ccccc4F)C[C@H]23)cc1	5	13	2	-4	70*
N#C/C(=C/c1ccccc1[N+](=O)[O-])c1nc(C2CC2)cs1	6	/	26*	/	-6
N#Cc1nc(COc2ccccc2)oc1N1CCCCCC1	11	-4	27*	6	-5
C/C=C/c1ccc([C@@H]2[C@@H](CNC(=O)C3CC3)N(C(=O)NCCC)[C@H]2CO)cc1	/	-28	/	-6	/
Cc1cc([N+](=O)[O-])cc2ncccc12	/	86*	/	/	/
COc1ccc(CN(C)C[C@H]2OCCCC[C@@H](C)Oc3ccc(NC(=O)Nc4ccc5c(c4)OCO5)cc3C(=O)N([C@H](C)CO)C[C@H]2C)cc1	120*	-36	23	-7	11
SMILES	S100A4 inh HTS	GSIS activator	AF4-AF9 inh	RAD54 branch	RAD52 anneal inh
CO[C@H]1CN(C)C(=O)c2ccc(NC(=O)c3cc(C)on3)cc2OC[C@H](C)NC[C@@H]1C	0	8	-5	/	-7
CC(C)Sc1nc(SCC(=O)NCc2ccco2)c2c3c(sc2n1)COC(C)(C)C3	/	/	/	-2	/
CC(C)[C@H]1CC[C@@H](C)C(C(=O)c2ccccc2)C1=O (some centres undefined)	1	-2	58*	3	-9
C[C@H](CO)N1C[C@H](C)[C@@H](CN(C)C(=O)CN(C)C)Oc2cc(C#Cc3ccc(F)cc3)ccc2S1(=O)=O	-17	-2	12	3	52*
CCOc1ccc(CCNC(=O)COC(=O)c2cccnc2OCC)cc1OCC	/	61*	/	/	/
COc1cc(Nc2c3c(nc4ccccc24)CCC3)cc(OC)c1OC	-1	-17	8	11	8
C[C@@H]1CN([C@@H](C)CO)S(=O)(=O)c2ccc(C#Cc3cccnc3)cc2O[C@@H]1CN(C)C(=O)C1CC1	11	-22	-2	0	-2
O=c1c2ccc(Cl)cc2[nH]c(=S)n1CCC1=CCCCC1	/	166*	/	/	/
COc1cccc2c(=O)n(CC(=O)Nc3ccccc3)ccc12	-10	5	48*	9	-12
C[C@@H]1CN([C@H](C)CO)C(=O)c2cccc(NS(=O)(=O)c3cccs3)c2O[C@H]1CN(C)C(=O)Nc1ccc2c(c1)OCO2	2	12	-3	6	4
CN1c2ccc(-c3cccc(C#N)c3)cc2[C@H]2[C@H](CCN2S(=O)(=O)c2ccccc2F)[C@@H]1CO	-5	5	-3	1	16
C=CC(=O)N1C/C(=C/c2ccccc2)C(=O)/C(=C\c2ccccc2)C1	-1	50*	8	/	-18
Cc1nn(C(=O)c2cccc([N+](=O)[O-])c2)c(C)c1Br	-2	3	1	1	-14
Cc1ccc(-n2c(SCC(=O)N3CCOCC3)nnc2-c2cccnc2)cc1C	/	/	/	-1	/
O=c1c2c([N+](=O)[O-])cc([N+](=O)[O-])cc2sn1Cc1ccccc1	2	128*	-2	-11	-23
CS(=O)(=O)N1CCCCC1c1cc(C(=O)Nc2ccccc2)no1 (centres undefined)	2	-2	-22	-1	1
O=C(N/N=C/c1ccc2c(c1)OCO2)c1ccc(Cl)cc1Cl	0	58*	-12	3	-10
c1ccc(Cn2nnc3c(N4CCCCCC4)ncnc32)cc1	-2	/	-3	-4	-16
O=C(CN(Cc1ccccc1)C(=O)CCC(=O)Nc1nccs1)NCc1ccccc1	0	15	43*	/	-12
